Measurements from ChEMBL document CHEMBL4270555, “Synthesis and biological evaluation of magnolol derivatives as melatonergic receptor agonists with potential use in depression” (Eur J Med Chem, 2018).
Activity calls are given as the source filed them. The rule behind the calls is not given here.

Legend:
[1] = Drug metabolism in Sprague-Dawley rat plasma assessed as (2S,3S,4S,5R,6S)-6-(5-acryloyl-2'-hydroxy-5'-(1-hydroxyallyl)biphenyl-2-yloxy)-3,4,5-trihydroxytetrahydro-2H-pyran-2-carboxylic acid formation at 100 mg/kg, po by UPLC-IT-TOF-MS analysis; assay type: ADME, organism-based; conditions: in vivo
Summary of the method: (§1)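 Rats (n = 6) housed in metabolic cages received 100.0 mg/kg orally; controls received 0.5% CMC-Na. Plasma, urine and faeces were collected and analyzed by LC-IT-TOF-MS on a C18 column at 30 °C. Gradient 5–100% acetonitrile with 0.05% formic acid over 18 min at 0.2 mL/min; positive and negative ion MS/MS.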

[2] = Drug metabolism in Sprague-Dawley rat urine assessed as 2'-hydroxy-5'-(1-hydroxyallyl)-5-propylbiphenyl-2-yl hydrogen sulfate formation at 100 mg/kg, po by UPLC-IT-TOF-MS analysis; assay type: ADME, organism-based; conditions: in vivo
Summary of the method: (§2)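 Male/unspecified SD rats (n = 6) housed individually in metabolic cages, dosed orally at 100.0 mg/kg; controls given 0.5% CMC-Na orally. Plasma, urine and faeces collected. LC-IT-TOF-MS on C18 column at 30 °C, formic acid (0.05%) water/acetonitrile gradient 5–100% B over 18 min, 0.2 mL/min; positive and negative ion modes with automatic MS/MS.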

[3] = Drug metabolism in Sprague-Dawley rat plasma assessed as 5'-(1-hydroxyallyl)-5-propyl-2'-((2S,3R,4S,5S,6R)-3,4,5-trihydroxy-6-(hydroxymethyl)tetrahydro-2H-pyran-2-yloxy)biphenyl-2-yl hydrogen sulfate formation at 100 mg/kg, po by UPLC-IT-TOF-MS analysis; assay type: ADME, organism-based; conditions: in vivo; summary of the method: as §1
[4] = Drug metabolism in Sprague-Dawley rat feces assessed as (2R,2'R,3S,3'S,4S,4'S,5R,5'R,6S,6'S)-6,6'-(5,5'-diallylbiphenyl-2,2'-diyl)bis(oxy)bis(2-(hydroxymethyl)tetrahydro-2H-pyran-3,4,5-triol) formation at 100 mg/kg, po by UPLC-IT-TOF-MS analysis; assay type: ADME, organism-based; conditions: in vivo; summary of the method: as §1
[5] = Drug metabolism in Sprague-Dawley rat plasma assessed as 2S,3S,4S,5R,6S)-6-(5,5'-diallyl-2'-((2S,3R,4S,5S,6R)-3,4,5-trihydroxy-6-(hydroxymethyl)tetrahydro-2H-pyran-2-yloxy)biphenyl-2-yloxy)-3,4,5-trihydroxytetrahydro-2H-pyran-2-carboxylic acid formation at 100 mg/kg, po by UPLC-IT-TOF-MS analysis; assay type: ADME, organism-based; conditions: in vivo; summary of the method: as §1
[6] = Drug metabolism in Sprague-Dawley rat urine assessed as 1-(2'-hydroxy-5'-(1-hydroxyallyl)-6-((2S,3R,4S,5S,6R)-3,4,5-trihydroxy-6-(hydroxymethyl)tetrahydro-2H-pyran-2-yloxy)biphenyl-3-yl)prop-2-en-1-one formation at 100 mg/kg, po by UPLC-IT-TOF-MS analysis; assay type: ADME, organism-based; conditions: in vivo; summary of the method: as §2
[7] = system: Mus musculus; assay: Decrease in dopamine level in Kunming mouse thalamus at 40 mg/kg, po treated for 7 days by HPLC-ECD analysis; assay type: functional, organism-based
Summary of the method: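 Male Kunming mice received vehicle or 40 mg/kg for 7 days, then were killed by cervical dislocation and the brain regions dissected on ice. Tissue was homogenized in ice-cold 0.2 M perchloric acid with 0.1 mM EDTA and centrifuged at 15,000 rpm, 20 min, 4 °C. Supernatant was analyzed by HPLC-ECD (+0.50 V; phosphate/octanesulfonate mobile phase, pH 3.0). Results in ng/g, mean ± SEM.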

[8] = system: Mus musculus; assay: Increase in ratio of 5-hydroxyindole-3-acetic acid to 5-hydroxytryptamine level in Kunming mouse hypothalamus at 40 mg/kg, po treated for 7 days by HPLC-ECD analysis; assay type: functional, organism-based
Summary of the method: (§3)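 Male Kunming mice (18–20 g) given vehicle or 40 mg/kg for 7 days, then killed by cervical dislocation. Frontal cortex, hippocampus, striatum, hypothalamus and thalamus dissected on ice, homogenized in ice-cold 0.2 M perchloric acid with 0.1 mM EDTA, centrifuged 15,000 rpm, 20 min, 4 °C. Supernatant analysed by HPLC-ECD at +0.50 V; phosphate/octanesulfonate mobile phase pH 3.0 with 12% methanol. Levels in ng/g, mean ± SEM.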

[9] = Drug metabolism in Sprague-Dawley rat urine assessed as 5-allyl-5'-(1-hydroxyallyl)-2'-((2S,3R,4S,5S,6R)-3,4,5-trihydroxy-6-(hydroxymethyl)tetrahydro-2H-pyran-2-yloxy)biphenyl-2-yl hydrogen sulfate formation at 100 mg/kg, po by UPLC-IT-TOF-MS analysis; assay type: ADME, organism-based; conditions: in vivo; summary of the method: as §2
[10] = Drug metabolism in Sprague-Dawley rat urine assessed as (2S,3S,4S,5R,6S)-3,4,5-trihydroxy-6-(5-(1-hydroxyallyl)-5'-(1-hydroxypropyl)-2'-((2S,3R,4S,5S,6R)-3,4,5-trihydroxy-6-(hydroxymethyl)tetrahydro-2H-pyran-2-yloxy)biphenyl-2-yloxy)tetrahydro-2H-pyran-2-carboxylic acid formation at 100 mg/kg, po by UPLC-IT-TOF-MS analysis; assay type: ADME, organism-based; conditions: in vivo; summary of the method: as §2
[11] = system: Mus musculus; assay: Increase in ratio of 5-hydroxyindole-3-acetic acid to 5-hydroxytryptamine level in Kunming mouse hippocampus at 40 mg/kg, po treated for 7 days by HPLC-ECD analysis; assay type: functional, organism-based; summary of the method: as §3
[12] = system: Mus musculus; assay: Increase in 3,4-dihydroxyphenylacetic acid level in Kunming mouse hypothalamus at 40 mg/kg, po treated for 7 days by HPLC-ECD analysis; assay type: functional, organism-based; summary of the method: as §3
[13] = system: Mus musculus; assay: Increase in 5-hydroxyindole-3-acetic acid level in Kunming mouse frontal cortex at 40 mg/kg, po treated for 7 days by HPLC-ECD analysis; assay type: functional, organism-based; summary of the method: as §3

## C=CCc1ccc(O)c(-c2cc(CC=C)ccc2O[C@@H]2O[C@H](CO)[C@@H](O)[C@H](O)[C@H]2O)c1
[1]
  Drug metabolism: Metabolite_Notdetected
[2]
  Drug metabolism: Metabolite_Notdetected
[3]
  Drug metabolism: Metabolite_Notdetected
[4]
  Drug metabolism: Metabolite_Detected
[5]
  Drug metabolism: Metabolite_Notdetected
[6]
  Drug metabolism: Metabolite_Detected
[7]
  Activity: Active
[8]
  Activity: Active
[9]
  Drug metabolism: Metabolite_Notdetected
[10]
  Drug metabolism: Metabolite_Detected
[11]
  Activity: Active
[12]
  Activity: Active
[13]
  Activity: Active
